Results published in publication PMC4878416 (Diabetes, 2016).

Key:
DYRK1A = DYRK1A (Homo sapiens, UniProt Q13627); test: Human kinome profiling, DYRK1A; type: biochemical; details: 100 nmol/L
DYRK2 = molecular target: T1, DYRK2 (Homo sapiens, UniProt Q92630); test: Human kinome profiling, DYRK2; type: biochemical
T1 sequence (Q92630 1-601): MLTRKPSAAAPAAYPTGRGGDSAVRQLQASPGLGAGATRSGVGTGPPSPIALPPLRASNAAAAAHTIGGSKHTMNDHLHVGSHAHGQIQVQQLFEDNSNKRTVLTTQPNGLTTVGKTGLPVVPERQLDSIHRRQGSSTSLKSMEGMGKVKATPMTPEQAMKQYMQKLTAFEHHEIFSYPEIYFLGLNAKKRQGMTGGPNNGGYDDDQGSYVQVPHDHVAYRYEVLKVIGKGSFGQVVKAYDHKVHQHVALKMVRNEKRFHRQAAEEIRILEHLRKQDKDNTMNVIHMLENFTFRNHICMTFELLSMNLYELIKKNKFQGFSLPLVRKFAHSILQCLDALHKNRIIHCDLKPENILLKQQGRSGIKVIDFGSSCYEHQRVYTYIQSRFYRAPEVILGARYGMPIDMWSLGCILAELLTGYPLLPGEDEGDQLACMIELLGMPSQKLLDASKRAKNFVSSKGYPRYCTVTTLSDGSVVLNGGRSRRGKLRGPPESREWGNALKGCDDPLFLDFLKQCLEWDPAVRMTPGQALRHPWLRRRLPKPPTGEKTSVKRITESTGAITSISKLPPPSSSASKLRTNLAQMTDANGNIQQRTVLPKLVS
Procedure, shortened: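 Human kinases profiled by commercial providers under their standard protocols; ATP within 15 μmol/L of the apparent KM for each enzyme.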

[1] = system: liver, adipose, muscle and kidney tissue; test: Proliferation; type: in vivo, mouse; details: 3-week treatment, 0.25 mg/kg/BW i.p.
Procedure, shortened: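 Male NSG mice (8–10 weeks old) carried human islet kidney-capsule grafts. From 1 week post-graft they received test compound i.p. at 0.25 mg/kg in 50% DMSO or vehicle, twice weekly for 3 weeks. BrdU was then given at 100 mg/kg i.p. for 3 days, and mice were killed 6 h after the last dose. BrdU+ nuclei were counted in liver and muscle (≥3,000 cells) and in visceral/subcutaneous adipose (1,000–2,000 cells).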

human β-cells = test: EdU incorporation proliferation assay in dissociated human islet cells; type: cell-based
Procedure, shortened: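 Human islets dissociated in Accutase (5,000 IEQ/mL, 37°C, 20 min), resuspended in CMRL complete medium and seeded at ~30,000 (96-well) or ~15,000 (384-well) cells per well. EdU was present throughout the 6-day treatment, including FK506 cotreatment. Cells were fixed (3% PFA), permeabilised (0.2% Triton X-100) and stained for C-peptide and DAPI. EdU+ β-cells were scored by automated imaging and manually; 4 wells, 9 fields each; mean ± SD; two-tailed t test vs DMSO.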

[2] = system: human islet cells (all cell types); test: Proliferation of other cell types in the heterogeneous human islet cell culture; type: cell-based

remaining activity DYRK1A (DYRK1A): < 10%
remaining activity DYRK2 (DYRK2; 100 nmol/L): < 10%
IC50 (DYRK2; read-out: IC50 DYRK2, ATP within 15 μmol/L of apparent KM): 6 nM
SMILES: Nc1ncnc2c1c(I)cn2[C@@H]1O[C@H](CO)[C@@H](O)[C@H]1O [5-IT, 5-iodotubercidin]
proliferation in liver, adipose, muscle and kidney tissue, treated vs control [1]: no significant differences
increase in β-cell proliferation in pair-matched islets (human β-cells; 6-day treatment, islets pair-matched to the WS-3 test): 20 fold
concentration of maximal effect on β-cell proliferation (human β-cells; 6 days of treatment): 1 µmol/L
increase in β-cell proliferation (EdU incorporation) (human β-cells; 6 days of treatment, dissociated human islet cells, maximal effect): 10- to 12 fold
proliferation of all cell types in the heterogeneous culture system [2]: did not induce proliferation of all cell types
